≈ marks a conversion by molar mass, not a printed value. Calls of active or inactive are those of the source. The rule behind the calls is not given here.
Experiments:
Fusarium verticillioides [1] = assay: Antifungal activity against Fusarium moniliforme incubated for 48 hrs by microdilution method; assay type: functional
Procedure, shortened: (§1)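 Modified standardized broth microdilution. Phytopathogenic fungi pre-grown on PDA at 22 °C for 7–10 days. Test compounds added at 50–800 μg/mL to wells with fungal suspension, 0.2 mL final volume, DMSO ≤3% final. DMSO served as negative control and fungus without compound as positive control. Incubation 22 °C, 48 h. MIC taken as lowest concentration with no visible growth. Run in triplicate.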

SW480 [2] = assay: Growth inhibition of human SW480 cells by MTT assay; assay type: functional, cell-based
Pyricularia oryzae [3] = assay: Antifungal activity against Pyricularia oryzae incubated for 48 hrs by microdilution method; assay type: functional
Procedure, shortened: (§2)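 Fungus pre-grown on PDA at 22 °C for 7–10 days. Modified standardized broth microdilution with compounds at 50–800 μg/mL (final) in fungal suspension, final DMSO ≤3%. DMSO-only and compound-free fungal wells served as controls. Incubated at 22 °C for 48 h. MIC is the lowest concentration with no visible growth. Run in triplicate.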

A549 [4] = assay: Growth inhibition of human A549 cells by MTT assay; assay type: functional, cell-based
[5] = Antifungal activity against Gaeumannomyces graminis incubated for 48 hrs by microdilution method; assay type: functional; procedure, shortened: as §1
Fusarium oxysporum [6] = assay: Antifungal activity against Fusarium oxysporum incubated for 48 hrs by microdilution method; assay type: functional; procedure, shortened: as §1
HL-60 [7] = assay: Growth inhibition of human HL60 cells by MTT assay; assay type: functional, cell-based
[8] = Antifungal activity against Verticillium cinnabarinum incubated for 48 hrs by microdilution method; assay type: functional; procedure, shortened: as §1
MCF7 [9] = assay: Growth inhibition of human MCF7 cells by MTT assay; assay type: functional, cell-based
SMMC-7721 [10] = assay: Growth inhibition of human SMMC7721 cells by MTT assay; assay type: functional, cell-based
[11] = Antifungal activity against Verticillium cinnabarinum at 800 ug/ml incubated for 48 hrs by microdilution method; assay type: functional; procedure, shortened: as §1
SW480 [12] = assay: Growth inhibition of human SW480 cells at 40 uM by MTT assay; assay type: functional, cell-based
SMMC-7721 [13] = assay: Growth inhibition of human SMMC7721 cells at 40 uM by MTT assay; assay type: functional, cell-based
[14] = Antifungal activity against Gaeumannomyces graminis at 800 ug/ml incubated for 48 hrs by microdilution method; assay type: functional; procedure, shortened: as §1
Fusarium oxysporum [15] = assay: Antifungal activity against Fusarium oxysporum at 800 ug/ml incubated for 48 hrs by microdilution method; assay type: functional, organism-based; procedure, shortened: as §1
Fusarium verticillioides [16] = assay: Antifungal activity against Fusarium moniliforme at 800 ug/ml incubated for 48 hrs by microdilution method; assay type: functional, organism-based; procedure, shortened: as §1
Pyricularia oryzae [17] = assay: Antifungal activity against Pyricularia oryzae at 800 ug/ml incubated for 48 hrs by microdilution method; assay type: functional, organism-based; procedure, shortened: as §2
MCF7 [18] = assay: Growth inhibition of human MCF7 cells at 40 uM by MTT assay; assay type: functional, cell-based
HL-60 [19] = assay: Growth inhibition of human HL60 cells at 40 uM by MTT assay; assay type: functional, cell-based
A549 [20] = assay: Growth inhibition of human A549 cells at 40 uM by MTT assay; assay type: functional, cell-based

Question: With `C/C1=C/C=C\C=C\[C@H](C)[C@@H](O)CC(=O)/C(C)=C/C[C@H](O)/C=C/[C@H](C)[C@H](O)[C@@H](C)/C=C(\C)C(=O)c2c(O)c(C)cc3c2C(=O)C(Cl)=C(NC1=O)C3=O` [NAPHTHOMYCIN A] as the compound, how does the MIC (Fusarium verticillioides [1]) read?
Answer: Its MIC is 100 µg/mL (≈ 139 µM).

Question: And the IC50 (SW480 [2])?
Answer: The IC50 was 11.7 µM.

Question: What about the MIC (Pyricularia oryzae [3]) of the same compound?
Answer: The MIC was 400 µg/mL (≈ 555 µM).

Question: And the IC50 (A549 [4])?
Answer: The IC50 was 15.9 µM.

Question: And the MIC [5]?
Answer: The MIC was 400 µg/mL (≈ 555 µM).

Question: And the MIC (Fusarium oxysporum [6])?
Answer: The MIC was 400 µg/mL (≈ 555 µM).

Question: What about the IC50 (HL-60 [7]) of the same compound?
Answer: Its IC50 is 25.6 µM.

Question: And the MIC [8]?
Answer: Its MIC is 400 µg/mL (≈ 555 µM).

Question: What about the IC50 (MCF7 [9]) of the same compound?
Answer: The IC50 was 11.7 µM.

Question: What about the IC50 (SMMC-7721 [10]) of the same compound?
Answer: The IC50 was 16.6 µM.

Question: With `C/C1=C/C=C\C=C\[C@H](C)[C@@H](O)CC(=O)/C(C)=C/C[C@H](O)/C=C/[C@H](C)[C@H](O)[C@@H](C)/C=C(\C)C(=O)c2c(O)c(C)cc3c2C(=O)C(SCC(=O)O)=C(NC1=O)C3=O` as the compound, how does the Activity [11] read?
Answer: Its Activity is “inactive”.

Question: What about the “growth inhibition (GI)” value (SW480 [12]) of the same compound?
Answer: Its value is “inactive”.

Question: And the “growth inhibition (GI)” value (SMMC-7721 [13])?
Answer: The value was “inactive”.

Question: What about the Activity [14] of the same compound?
Answer: The Activity was “inactive”.

Question: What about the Activity (Fusarium oxysporum [15]) of the same compound?
Answer: Its Activity is “inactive”.

Question: What about the Activity (Fusarium verticillioides [16]) of the same compound?
Answer: Its Activity is “inactive”.

Question: What about the Activity (Pyricularia oryzae [17]) of the same compound?
Answer: The Activity was “inactive”.

Question: And the “growth inhibition (GI)” value (MCF7 [18])?
Answer: Its value is “inactive”.

Question: What about the “growth inhibition (GI)” value (HL-60 [19]) of the same compound?
Answer: Its value is “inactive”.

Question: What about the “growth inhibition (GI)” value (A549 [20]) of the same compound?
Answer: Its value is “inactive”.

Question: Which MIC (Fusarium verticillioides [1]) does the source give for `C/C1=C/C=C\C=C\[C@H](C)[C@@H](O)CC(=O)/C(C)=C/C[C@H](O)/C=C/[C@H](C)[C@H](O)[C@@H](C)/C=C(\C)C(=O)c2c(O)c(C)cc3c2C(=O)C(N)=C(NC1=O)C3=O` [NAPHTHOMYCIN L] here?
Answer: The MIC was 300 µg/mL (≈ 428 µM).

Question: And the “growth inhibition (GI)” value (SW480 [12])?
Answer: Its value is “inactive”.

Question: What about the “growth inhibition (GI)” value (SMMC-7721 [13]) of the same compound?
Answer: The value was “inactive”.

Question: And the MIC (Pyricularia oryzae [3])?
Answer: The MIC was 600 µg/mL (≈ 856 µM).

Question: And the MIC [5]?
Answer: The MIC was 600 µg/mL (≈ 856 µM).

Question: What about the MIC (Fusarium oxysporum [6]) of the same compound?
Answer: Its MIC is 600 µg/mL (≈ 856 µM).

Question: What about the MIC [8] of the same compound?
Answer: The MIC was 600 µg/mL (≈ 856 µM).

Question: And the “growth inhibition (GI)” value (MCF7 [18])?
Answer: The value was “inactive”.

Question: And the “growth inhibition (GI)” value (HL-60 [19])?
Answer: The value was “inactive”.

Question: And the “growth inhibition (GI)” value (A549 [20])?
Answer: The value was “inactive”.

Question: Which Activity [11] does the source give for `C/C1=C/C=C\C=C\[C@H](C)[C@@H](O)CC(=O)/C(C)=C/C[C@H](O)/C=C/[C@H](C)[C@H](O)[C@@H](C)/C=C(\C)C(=O)c2c(O)c(C)cc3c2C(=O)C(NCCSC2=C4NC(=O)\C(C)=C/C=C\C=C\[C@H](C)[C@@H](O)CC(=O)/C(C)=C/C[C@H](O)/C=C/[C@H](C)[C@H](O)[C@@H](C)/C=C(\C)C(=O)c5c(O)c(C)cc(c5C2=O)C4=O)=C(NC1=O)C3=O` here?
Answer: Its Activity is “inactive”.

Question: What about the “growth inhibition (GI)” value (SW480 [12]) of the same compound?
Answer: The value was “inactive”.

Question: What about the “growth inhibition (GI)” value (SMMC-7721 [13]) of the same compound?
Answer: The value was “inactive”.

Question: And the Activity [14]?
Answer: The Activity was “inactive”.

Question: And the Activity (Fusarium oxysporum [15])?
Answer: Its Activity is “inactive”.

Question: And the Activity (Fusarium verticillioides [16])?
Answer: Its Activity is “inactive”.

Question: And the Activity (Pyricularia oryzae [17])?
Answer: The Activity was “inactive”.

Question: And the “growth inhibition (GI)” value (MCF7 [18])?
Answer: The value was “inactive”.

Question: What about the “growth inhibition (GI)” value (HL-60 [19]) of the same compound?
Answer: The value was “inactive”.

Question: What about the “growth inhibition (GI)” value (A549 [20]) of the same compound?
Answer: The value was “inactive”.

Question: For `C/C1=C/C=C\C=C\[C@H](C)[C@@H](O)CC(=O)/C(C)=C/C[C@H](O)/C=C/[C@H](C)[C@H](O)[C@@H](C)/C=C(\C)C(=O)c2c(O)c(C)cc3c2C(=O)C=C(NC1=O)C3=O`, which Activity [11] is on record?
Answer: The Activity was “inactive”.

Question: What about the “growth inhibition (GI)” value (SW480 [12]) of the same compound?
Answer: The value was “inactive”.

Question: What about the “growth inhibition (GI)” value (SMMC-7721 [13]) of the same compound?
Answer: The value was “inactive”.

Question: What about the Activity [14] of the same compound?
Answer: Its Activity is “inactive”.

Question: And the Activity (Fusarium oxysporum [15])?
Answer: Its Activity is “inactive”.

Question: And the Activity (Fusarium verticillioides [16])?
Answer: The Activity was “inactive”.

Question: What about the Activity (Pyricularia oryzae [17]) of the same compound?
Answer: Its Activity is “inactive”.

Question: What about the “growth inhibition (GI)” value (MCF7 [18]) of the same compound?
Answer: Its value is “inactive”.

Question: And the “growth inhibition (GI)” value (HL-60 [19])?
Answer: The value was “inactive”.

Question: And the “growth inhibition (GI)” value (A549 [20])?
Answer: The value was “inactive”.

Question: With `C/C1=C/C=C\C=C\[C@H](C)[C@@H](O)CC(=O)/C(C)=C/C[C@H](O)/C=C/[C@H](C)[C@H](O)[C@@H](C)/C=C(\C)C(=O)c2c(O)c(C)cc3c2C(=O)C(O)=C(NC1=O)C3=O` as the compound, how does the Activity [11] read?
Answer: The Activity was “inactive”.

Question: What about the “growth inhibition (GI)” value (SW480 [12]) of the same compound?
Answer: The value was “inactive”.

Question: What about the “growth inhibition (GI)” value (SMMC-7721 [13]) of the same compound?
Answer: The value was “inactive”.

Question: And the Activity [14]?
Answer: The Activity was “inactive”.

Question: And the Activity (Fusarium oxysporum [15])?
Answer: Its Activity is “inactive”.

Question: What about the Activity (Fusarium verticillioides [16]) of the same compound?
Answer: Its Activity is “inactive”.

Question: What about the Activity (Pyricularia oryzae [17]) of the same compound?
Answer: The Activity was “inactive”.

Question: What about the “growth inhibition (GI)” value (MCF7 [18]) of the same compound?
Answer: Its value is “inactive”.

Question: What about the “growth inhibition (GI)” value (HL-60 [19]) of the same compound?
Answer: The value was “inactive”.

Question: And the “growth inhibition (GI)” value (A549 [20])?
Answer: Its value is “inactive”.

— ChEMBL document CHEMBL2169852, “Naphthomycins L-N, ansamycin antibiotics from Streptomyces sp. CS” (J Nat Prod, 2012)
